This is an account of results in ChEMBL document CHEMBL4414601 (J Med Chem, 2019).

For data set [1], the system named is Plasmodium falciparum. The experiment in a line: Antiplasmodial activity against Plasmodium falciparum 3D7A erythrocytic stage assessed as reduction in [3H]hypoxanthine incorporation preincubated for 24 hrs followed by [3H]hypoxanthine addition and measured after 24 hrs by microbeta scintillation counting method. Format: functional, organism-based. Summed up:
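Nine threefold serial dilutions from 5 μM top concentration. Incubated 24 h at 37 °C under 5% CO2/5% O2/90% N2, then 0.2 μCi [3H]-hypoxanthine per well for another 24 h. Cells harvested on glass fibre filters and counted. Data normalized to compound-free parasitized RBCs; IC50 fitted.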

The nature of data set [2]: Lipophilicity, LogD of compound by reverse phase HPLC analysis.
Data set [3] can be described thus: Aqueous solubility of compound. As to conditions: buffer.
A short description of data set [4]: Clearance in human liver microsomes at 0.5 uM measured up to 45 mins in presence of NADPH by HPLC-MS/MS analysis. Format: ADME, Microsome. A general note: Liver microsomes are a subcellular fraction often used to study metabolism.
For data set [5], the system named is Plasmodium falciparum. Kind of data set: Antiplasmodial activity against […] of Plasmodium falciparum NF54 assessed as reduction in male gametocytes activation preincubated for 48 hrs followed by gametocytes activation and measured after 24 hrs by fluorescence based automated inverted microscopic analysis. Type of data set: functional, organism-based. Summed up:
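Gametocyte activation was triggered by reduced temperature and ookinete medium containing xanthurenic acid. Male exflagellation centres were detected from a 10-frame video, scoring pixel changes caused by flagellar movement shifting surrounding cells.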

For data set [6], the system named is Plasmodium falciparum. Kind of data set: Antiplasmodial activity against […] of Plasmodium falciparum NF54 assessed as reduction in female gametocytes activation preincubated for 48 hrs followed by gametocytes activation and measured after 24 hrs by fluorescence based automated inverted microscopic analysis. Type of data set: functional, organism-based. Summed up:
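NF54 gametocytes were activated by lowered temperature plus ookinete medium with xanthurenic acid and anti-Pfs25-Cy3 antibody (1/2000 final dilution). Cultures were then kept at 26 °C for 24 h in the dark. Activated females were counted by Cy3 anti-Pfs25 fluorescence, with events gated on size, roundness and fluorescence intensity.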

For data set [7], the target named is T1, Amine oxidase [flavin-containing] A (Homo sapiens, UniProt P21397).
T1 sequence (P21397 whole entry): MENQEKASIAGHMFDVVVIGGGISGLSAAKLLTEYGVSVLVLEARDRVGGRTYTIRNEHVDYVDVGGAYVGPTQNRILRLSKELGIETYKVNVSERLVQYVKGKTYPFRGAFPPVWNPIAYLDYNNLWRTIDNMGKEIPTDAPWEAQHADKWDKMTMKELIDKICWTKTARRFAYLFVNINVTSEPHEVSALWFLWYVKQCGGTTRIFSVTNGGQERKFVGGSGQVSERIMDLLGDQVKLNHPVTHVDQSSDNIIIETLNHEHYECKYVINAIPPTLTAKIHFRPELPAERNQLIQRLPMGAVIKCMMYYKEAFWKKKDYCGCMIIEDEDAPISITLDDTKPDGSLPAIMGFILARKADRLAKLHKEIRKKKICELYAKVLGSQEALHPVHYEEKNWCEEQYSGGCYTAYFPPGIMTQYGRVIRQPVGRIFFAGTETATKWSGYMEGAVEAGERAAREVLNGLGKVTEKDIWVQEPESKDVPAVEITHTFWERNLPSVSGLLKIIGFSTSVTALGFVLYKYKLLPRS
Kind of data set: Inhibition of human MAO-A.

The target of data set [8] is cGMP-inhibited 3',5'-cyclic phosphodiesterase 3A (Homo sapiens, UniProt Q14432). The experiment in a line: Inhibition of PDE3A (unknown origin).
Data set [9] concerns Plasmodium falciparum. The experiment in a line: Antiplasmodial activity against Plasmodium falciparum 3D7A asexual erythrocytic stage assessed as reduction in [3H]hypoxanthine incorporation preincubated for 72 hrs followed by [3H]hypoxanthine addition and measured after 24 hrs by microbeta scintillation counting method. Type of data set: functional, organism-based.
The test system of data set [10] is Plasmodium falciparum. Kind of data set: Antiplasmodial activity against Plasmodium falciparum 3D7A harboring with PKG T618Q mutant asexual erythrocytic stage assessed as reduction in [3H]hypoxanthine incorporation preincubated for 48 hrs followed by [3H]hypoxanthine addition and measured after 24 hrs by microbeta scintillation counting method. Format: functional, organism-based.

In data set [11] the test system is Plasmodium falciparum. The experiment in a line: Antiplasmodial activity against Plasmodium falciparum 3D7A harboring with PKG T618Q mutant asexual erythrocytic stage assessed as reduction in [3H]hypoxanthine incorporation preincubated for 72 hrs followed by [3H]hypoxanthine addition and measured after 24 hrs by microbeta scintillation counting method. Format: functional, organism-based.

Data set [12] addresses T2, Calcium-dependent protein kinase 4 (Plasmodium falciparum (isolate 3D7), UniProt Q8IBS5).
T2 sequence (Q8IBS5 whole entry): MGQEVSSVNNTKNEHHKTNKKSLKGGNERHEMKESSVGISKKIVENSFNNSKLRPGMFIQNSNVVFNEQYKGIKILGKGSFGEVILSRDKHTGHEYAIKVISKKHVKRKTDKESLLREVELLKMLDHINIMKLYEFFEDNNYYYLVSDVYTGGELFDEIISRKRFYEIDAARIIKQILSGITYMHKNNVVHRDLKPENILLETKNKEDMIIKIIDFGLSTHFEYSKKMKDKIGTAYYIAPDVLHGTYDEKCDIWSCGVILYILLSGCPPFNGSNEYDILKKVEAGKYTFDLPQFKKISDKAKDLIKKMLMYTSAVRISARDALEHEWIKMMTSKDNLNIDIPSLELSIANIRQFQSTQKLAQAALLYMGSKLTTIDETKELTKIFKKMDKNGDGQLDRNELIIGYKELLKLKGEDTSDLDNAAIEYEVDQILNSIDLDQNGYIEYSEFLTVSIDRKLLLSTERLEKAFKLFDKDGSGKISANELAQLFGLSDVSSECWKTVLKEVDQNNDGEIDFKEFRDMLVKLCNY
The experiment in a line: Binding affinity to CDPK4 in Plasmodium falciparum 3D7 blood stage extract incubated for 1 hr by kinobeads based pull down assay. As to conditions: read-out: Kd(app). The procedure, abridged: (§1)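 Chemoproteomic competition used kinobeads or Sepharose beads derivatized with ligand at 1 mM. Free compound was tested at six concentrations between 0.08 and 20 μM, in two independent experiments. Proteins were SP3-digested, TMT 10-plex labelled and measured by LC-MS/MS. IC50s came from competition curves, and apparent Kd was corrected for protein depletion by the beads.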

Data set [13] deals with T2, Calcium-dependent protein kinase 4. The experiment in a line: Binding affinity to CDPK4 in Plasmodium falciparum 3D7 blood stage extract incubated for 1 hr in presence of ATP-competitive kinase inhibitor by kinobeads based pull down assay. As to conditions: read-out: Kd(app). The procedure, abridged:
as §1

Data set [14] concerns the target Calcium-dependent protein kinase 1 (Plasmodium falciparum, UniProt P62344). The experiment in a line: Binding affinity to CDPK1 in Plasmodium falciparum 3D7 blood stage extract incubated for 1 hr in presence of ATP-competitive kinase inhibitor by kinobeads based pull down assay. Particulars: read-out: Kd(app). Summed up: as §1
Data set [15] can be described thus: Binding affinity to zinc finger (CCCH type) protein in Plasmodium falciparum 3D7 blood stage extract incubated for 1 hr by kinobeads based pull down assay. Particulars: read-out: Kd(app).
Data set [16] in a line: Binding affinity to zinc finger (CCCH type) protein in Plasmodium falciparum 3D7 blood stage extract incubated for 1 hr in presence of ATP-competitive kinase inhibitor by kinobeads based pull down assay. Particulars: read-out: Kd(app).
The nature of data set [17]: Binding affinity to GSK3 in Plasmodium falciparum 3D7 blood stage extract incubated for 1 hr by kinobeads based pull down assay. As to conditions: read-out: Kd(app). The procedure, abridged: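 The free compound competed over six concentrations from 0.08 to 20 μM. Proteins were digested by a modified SP3 protocol, labelled with TMT 10-plex and quantified by LC-MS/MS. Apparent Kd was derived from IC50 corrected for bead depletion. Two independent experiments were run.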

Values after ≈ are worked out from the molar mass of the structure shown.

Chain of cGMP-inhibited 3',5'-cyclic phosphodiesterase 3A (Q14432 whole entry): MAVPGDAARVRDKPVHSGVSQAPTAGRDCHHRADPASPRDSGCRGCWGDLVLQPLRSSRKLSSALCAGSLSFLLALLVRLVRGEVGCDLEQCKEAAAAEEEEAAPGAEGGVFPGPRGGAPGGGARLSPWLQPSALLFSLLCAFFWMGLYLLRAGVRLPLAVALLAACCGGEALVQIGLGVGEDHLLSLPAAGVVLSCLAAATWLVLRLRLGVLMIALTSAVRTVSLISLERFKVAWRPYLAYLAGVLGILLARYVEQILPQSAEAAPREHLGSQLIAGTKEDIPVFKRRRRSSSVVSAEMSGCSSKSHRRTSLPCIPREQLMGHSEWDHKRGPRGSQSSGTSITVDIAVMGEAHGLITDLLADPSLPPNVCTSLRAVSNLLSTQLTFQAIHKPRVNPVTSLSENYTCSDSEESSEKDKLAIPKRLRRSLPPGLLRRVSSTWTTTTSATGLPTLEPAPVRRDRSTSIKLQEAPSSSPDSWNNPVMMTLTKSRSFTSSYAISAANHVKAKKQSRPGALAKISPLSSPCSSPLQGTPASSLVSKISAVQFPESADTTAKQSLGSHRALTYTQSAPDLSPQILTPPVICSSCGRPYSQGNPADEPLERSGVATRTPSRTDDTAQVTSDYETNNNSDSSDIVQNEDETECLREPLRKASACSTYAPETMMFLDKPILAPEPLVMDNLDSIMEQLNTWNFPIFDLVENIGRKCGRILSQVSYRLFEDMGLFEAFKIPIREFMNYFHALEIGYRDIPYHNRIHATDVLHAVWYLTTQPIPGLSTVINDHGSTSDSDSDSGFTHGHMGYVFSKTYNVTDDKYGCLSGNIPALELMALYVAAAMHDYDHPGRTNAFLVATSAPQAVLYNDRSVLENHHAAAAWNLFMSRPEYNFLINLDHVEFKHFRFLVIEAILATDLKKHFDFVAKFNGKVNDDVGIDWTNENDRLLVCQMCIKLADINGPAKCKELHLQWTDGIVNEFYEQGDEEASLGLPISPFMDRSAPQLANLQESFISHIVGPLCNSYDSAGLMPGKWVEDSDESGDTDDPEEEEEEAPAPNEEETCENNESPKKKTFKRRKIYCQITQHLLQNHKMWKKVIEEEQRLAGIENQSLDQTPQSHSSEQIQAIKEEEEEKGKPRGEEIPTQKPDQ
Chain of Calcium-dependent protein kinase 1 (P62344 whole entry): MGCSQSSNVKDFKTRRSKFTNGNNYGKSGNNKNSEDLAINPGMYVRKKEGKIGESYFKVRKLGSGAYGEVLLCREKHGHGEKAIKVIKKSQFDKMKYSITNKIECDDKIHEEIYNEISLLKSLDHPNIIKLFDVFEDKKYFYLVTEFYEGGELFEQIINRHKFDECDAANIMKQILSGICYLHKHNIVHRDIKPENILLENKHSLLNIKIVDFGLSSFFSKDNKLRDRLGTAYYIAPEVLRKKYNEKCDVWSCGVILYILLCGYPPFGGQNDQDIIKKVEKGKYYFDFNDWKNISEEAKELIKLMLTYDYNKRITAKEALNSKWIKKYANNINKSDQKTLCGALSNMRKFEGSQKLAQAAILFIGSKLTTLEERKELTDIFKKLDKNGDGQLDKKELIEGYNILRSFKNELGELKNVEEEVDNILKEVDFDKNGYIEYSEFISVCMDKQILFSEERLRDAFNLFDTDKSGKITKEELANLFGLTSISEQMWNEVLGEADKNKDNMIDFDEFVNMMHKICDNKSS

As for `Cc1cc(Nc2nccc(-c3sc(C4CCNCC4)nc3-c3ccc(F)cc3)n2)ccn1`, the concentration for a half-maximal effect (EC50) (in general, the concentration giving half of the maximal effect) was found to be 160 nM with Plasmodium falciparum [1]; 300 nM in the data set on Plasmodium falciparum [5]; 400 nM in the data set with Plasmodium falciparum [6]; 90 nM with Plasmodium falciparum [9]; 150 nM in the data set on Plasmodium falciparum [10]; 120 nM in the data set on Plasmodium falciparum [11]. In [2], the chromatographic logD (in general, a lipophilicity value derived from retention on a column) came to 2.54. The solubility (usually the dissolved amount per volume that the medium holds) in [3] was 410 µM (≈ 183 µg/mL). For the same compound, the CLH in data set [4] is 0.96 mL/min/g. For the same compound, the concentration for half-maximal inhibition (IC50) in [7] and in data set [8] was above 100000 nM throughout. Also, the Kd is 50 nM in [12]; 50 nM in data set [13]; 50 nM in data set [14]; 3900 nM in [15]; 3900 nM in data set [16]; 90 nM in data set [17].
